Measurements taken from ChEMBL document CHEMBL5584332, “Structure and Biosynthesis of Perochalasins A-C, Open-Chain Merocytochalasans Produced by the Marine-Derived Fungus Peroneutypa sp. M16” (J Nat Prod, 2024).

Columns and labels:
[1] = tested on: Plasmodium falciparum; assay: Resistance index, ratio of IC50 for drug-resistant Plasmodium falciparum Dd2 to IC50 for Plasmodium falciparum 3D7; format: functional
Procedure, shortened: (§1)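 Resistance index computed as IC50 against the resistant strain divided by IC50 against 3D7. IC50 values are mean ± standard deviation of two independent experiments in triplicate. Resistant strains: Dd2 (CQ, SDX, PYR, MQ, CYC), TM90C6B (CQ, PYR, ATO) and 3D7r_MMV848 (MMV692848).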

[2] = tested on: Plasmodium falciparum; assay: Antiplasmodial activity against drug-resistant Plasmodium falciparum 3D7r_MMV848; format: functional, organism-based
Procedure, shortened: (§2)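 In vitro asexual P. falciparum growth inhibition, reported as IC50. The strains were chloroquine-sensitive 3D7; Dd2, resistant to CQ, SDX, PYR, MQ and CYC; TM90C6B, resistant to CQ, PYR and ATO; and 3D7r_MMV848, resistant to MMV692848. A standard antimalarial served as control for each resistant strain. Values are mean ± standard deviation of two independent experiments run in triplicate.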

[3] = tested on: Plasmodium falciparum; assay: Antiplasmodial activity against Plasmodium falciparum 3D7; format: functional, organism-based; procedure, shortened: as §2
[4] = tested on: Plasmodium falciparum; assay: Resistance index, ratio of IC50 for drug-resistant Plasmodium falciparum TM90C6B to IC50 for Plasmodium falciparum 3D7; format: functional; procedure, shortened: as §1
[5] = tested on: Plasmodium falciparum; assay: Antiplasmodial activity against drug-resistant Plasmodium falciparum Dd2; format: functional, organism-based; procedure, shortened: as §2
[6] = Selectivity index, ratio of IC50 for human HepG2 cells to IC50 for Plasmodium falciparum 3D7; format: toxicity; conditions: HepG2 cells versus Plasmodium falciparum 3D7, read-out: Ratio IC50
[7] = tested on: Plasmodium falciparum; assay: Resistance index, ratio of IC50 for drug-resistant Plasmodium falciparum 3D7r_MMV848 to IC50 for Plasmodium falciparum 3D7; format: functional; procedure, shortened: as §1
[8] = Cytotoxicity against human HepG2 cells; format: toxicity, cell-based
[9] = tested on: Plasmodium falciparum; assay: Antiplasmodial activity against drug-resistant Plasmodium falciparum TM90C6B; format: functional, organism-based; procedure, shortened: as §2

| Structure (SMILES) | Ratio IC50 [1] | IC50 [2] | IC50 [3] | Ratio IC50 [4] | IC50 [5] | selectivity ratio [6] | Ratio IC50 [7] | IC50 [8] | IC50 [9] |
| --- | --- | --- | --- | --- | --- | --- | --- | --- | --- |
| CC1=C(C)[C@H]2[C@H](Cc3ccc(O)cc3)NC(=O)[C@]23OC(=O)C/C=C(/C)C(=O)[C@@H](C)C/C=C/[C@H]3[C@@H]1O | 1.6 | 4 µM | 4.4 µM | 1.4 | 7 µM | > 23 | 0.9 | > 100 µM | 6 µM |
| CC(C)c1c(C(=O)Nc2ccccc2)c(-c2ccccc2)c(-c2ccc(F)cc2)n1CC[C@@H](O)C[C@@H](O)CC(=O)O [ATORVASTATIN] |  |  |  | >1428 |  |  |  |  | > 1 µM |
| CCc1nc(N)nc(N)c1-c1ccc(Cl)cc1 [PYRIMETHAMINE] | >166 |  |  |  | > 10 µM |  |  |  |  |
